pEC50: −log10 of the molar value. ≈ marks a conversion by molar mass, not a printed value.
Tests used:
Hepatitis B virus [1] = experiment: Antiviral activity against HBV infected in HepDE19 cells assessed as inhibition of HBV DNA; assay type: functional, organism-based
In short: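 HepDE19 cells (HepG2-derived, HBV genotype D ayw, Tet-off CMV) seeded at 50,000 cells/well with tetracycline 1 μg/mL overnight. Next day switched to tet-free medium for 4 h, then given compound from 10 μM in a ½-log 8-point series, in duplicate, 0.5% DMSO final. After 7 days at 37 °C, intracellular rcDNA was read by bDNA. EC50 from a 4-parameter fit vs DMSO wells; mean of ≥2 experiments.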

[2] = Half life in CD-1 mouse at 10 mg/kg, po or 2 mg/kg, iv; assay type: ADME, organism-based; details: in vivo
In short: (§1)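 Female CD-1 mice were dosed 2.0 mg/kg IV or 10 mg/kg PO in 40% PEG400/5% EtOH/55% water. Serial blood was taken at 5 min (IV), 15 min (PO), 30 min, and 2, 4, 8, 12 and 24 h into K2EDTA, and plasma was prepared. Plasma levels were measured by LC-MS/MS against spiked plasma standards of 0.5–8000 ng/mL. Parameters came from non-compartmental analysis.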

[3] = Metabolic stability in human liver microsomes assessed as parent compound remaining at 0.3 uM and measured after 1 hrs; assay type: ADME, Microsome; details: read-out: Stability
[4] = AUC (0-infinity) in CD-1 mouse at 10 mg/kg, po; assay type: ADME, organism-based; design: time infinity, dose 10 mg/kg, route po; details: in vivo; in short: as §1
in vitro [5] = details: CD-1, mouse, liver microsomes
[6] = Metabolic stability in human liver microsomes assessed as half life at 0.3 uM and measured upto 1 hrs; assay type: ADME, Microsome
In short: (§2)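 Compound at 0.3 μM final was incubated with human or mouse liver microsomes at 0.5 mg/mL in 100 mM potassium phosphate pH 7.4 with 1 mM NADPH at 37 °C. T1/2 = ln(2)/k. CLint = (0.693/t1/2)/0.5 mg/mL microsomal protein.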

Hepatitis B virus [7] = experiment: Antiviral activity against HBV infected in NOD.CB17-Prkdc-scid/J hydrodynamic injection mouse model expressing HBV genotype D assessed as log reduction in HBV DNA at 100 mg/kg,po QD for 7 days by qPCR method relative to control; assay type: functional; details: time 7 day
Hepatitis B virus [8] = experiment: Antiviral activity against HBV infected in NOD.CB17-Prkdc-scid/J hydrodynamic injection mouse model expressing HBV genotype D assessed as log reduction in HBV DNA at 10 mg/kg,po BID for 7 days by qPCR method relative to control; assay type: functional; details: time 7 day
In short: (§3)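 Six-week-old female NOD.CB17-Prkdcscid/J mice received an HBV plasmid by hydrodynamic tail-vein injection (1.6 mL within 5 s). Seven days after injection (day 0), oral gavage dosing began at 3, 10 or 30 mg/kg once or twice daily; controls received vehicle by gavage. Serum was taken on day 0 (predose) and day 7, and HBV DNA was measured in total extracted nucleic acid by qPCR.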

[9] = Metabolic stability in CD-1 mouse liver microsomes assessed as parent compound remaining at 0.3 uM and measured after 1 hrs; assay type: ADME, Microsome; details: read-out: Stability
[10] = Cmax in CD-1 mouse at 10 mg/kg, po; assay type: ADME, organism-based; design: dose 10 mg/kg, route po; details: in vivo; in short: as §1
Hepatitis B virus [11] = experiment: Antiviral activity against HBV infected in NOD.CB17-Prkdc-scid/J hydrodynamic injection mouse model expressing HBV genotype D assessed as log reduction in HBV DNA at 30 mg/kg,po BID for 7 days by qPCR method relative to control; assay type: functional; details: time 7 day; in short: as §3
[12] = Metabolic stability in CD-1 mouse liver microsomes assessed as half life at 0.3 uM and measured upto 1 hrs; assay type: ADME, Microsome; in short: as §2
in vitro [13] = details: human, liver microsomes
[14] = Aqueous solubility of compound at pH 7.4; assay type: physicochemical; details: buffer
In short: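 A 10 mM DMSO stock was diluted into PBS pH 7.4 to 200 μM compound, 2% DMSO final, and shaken 18–24 h at 22 °C. Samples were filtered by centrifugation and the filtrate quantified by UPLC-UV/MS against a standard curve of 4–200 μM in DMSO.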

Hepatitis B virus [15] = experiment: Antiviral activity against HBV infected in NOD.CB17-Prkdc-scid/J hydrodynamic injection mouse model expressing HBV genotype D assessed as log reduction in HBV DNA at 30 mg/kg,po QD for 7 days by qPCR method relative to control; assay type: functional; details: time 7 day; in short: as §3
Hepatitis B virus [16] = experiment: Antiviral activity against HBV infected in NOD.CB17-Prkdc-scid/J hydrodynamic injection mouse model expressing HBV genotype D assessed as log reduction in HBV DNA at 10 mg/kg,po QD for 7 days by qPCR method relative to control; assay type: functional; details: time 7 day; in short: as §3
Hepatitis B virus [17] = experiment: Antiviral activity against HBV infected in NOD.CB17-Prkdc-scid/J hydrodynamic injection mouse model expressing HBV genotype D assessed as log reduction in HBV DNA at 3 mg/kg,po QD for 7 days by qPCR method relative to control; assay type: functional; details: time 7 day; in short: as §3
[18] = Cytotoxicity against human HepDE19 cells assessed as reduction in cell viability upto 25 uM; assay type: toxicity, cell-based; details: hepde19, 25 µM
In short: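 Run on HepDE19 replicate plates seeded at 5,000 cells/well after tetracycline removal. Cells were exposed to compound for 4 days at 37 °C, 5% CO2. Viability was read as intracellular ATP by CellTiter-Glo luminescence, expressed as % of DMSO controls. CC50 came from a 4-parameter curve fit, as the mean of ≥2 experiments.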

Hepatitis B virus [19] = experiment: Antiviral activity against HBV infected in NOD.CB17-Prkdc-scid/J hydrodynamic injection mouse model expressing HBV genotype D assessed as log reduction in HBV DNA at 3 mg/kg,po BID for 7 days by qPCR method relative to control; assay type: functional; details: time 7 day; in short: as §3

SMILES	pEC50 (Hepatitis B virus [1])	half-life [2]	AUC [4]	microsomal CLint at 1 h, 0.3 µM (in vitro [5])	Cmax [10]	microsomal CLint at 1 h, 0.3 µM (in vitro [13])	solubility [14]	also measured
COC(=O)C1=C(CN2CCOC[C@H]2C(=O)O)NC(c2nccs2)=N[C@H]1c1ccc(F)cc1Br	7.30	–	–	–	–	–	–	–
Cn1cnc(COC(=O)N[C@H]2CCc3c(C(=O)Nc4ccc(F)c(Cl)c4)ccc(F)c32)n1	7.11	2.5 h	9870 ng·h/mL	20.6 µL/min/mg	1610 ng/mL	6.2 µL/min/mg	–	remaining at 1 h, 0.3 µM [3]: 83%; half-life at 0.3 µM [6]: 3.22 h; log(activity) (Hepatitis B virus [7]): 1; log(activity) (Hepatitis B virus [8]): 0.6; remaining at 1 h, 0.3 µM [9]: 56%; log(activity) (Hepatitis B virus [11]): 2.1; half-life at 0.3 µM [12]: 1.23 h
O=C(NCc1cnc(C(F)(F)F)s1)c1ccc2c(c1)NC(=O)c1ccccc1S2(=O)=O [VEBICORVIR]	6.60	–	–	–	–	–	–	–
Cc1c2c(c(C(=O)Nc3ccc(F)c(Cl)c3)n1C)CC[C@@H]2NC(=O)OCc1ncn(C)n1	6.94	–	–	52.8 µL/min/mg	–	12.7 µL/min/mg	5 µM (≈ 2.3 µg/mL)	–
CCOC(=O)C1=C(CN2CCOCC2)NC(c2nccs2)=NC1c1ccc(F)cc1Br (stereo unspecified)	6.96	–	–	–	–	–	–	–
C[C@H](NS(=O)(=O)c1cc(C(=O)Nc2ccc(F)c(C#N)c2)n(C)c1)C(F)(F)F [BERSACAPAVIR]	7.35	–	–	–	–	–	–	–
Cn1c(Cl)c2c(c1C(=O)Nc1ccc(F)c(Cl)c1)CC[C@@H]2NC(=O)OCc1c[nH]nn1	7.85	3.5 h	30600 ng·h/mL	20.2 µL/min/mg	2510 ng/mL	11.2 µL/min/mg	< 4 µM	–
Cn1cc2c(c1C(=O)Nc1ccc(F)c(Cl)c1)CC[C@@H]2NC(=O)OCc1c[nH]nn1	7.24	5.8 h	60600 ng·h/mL	21.6 µL/min/mg	4530 ng/mL	7.9 µL/min/mg	10 µM (≈ 4.33 µg/mL)	log(activity) (Hepatitis B virus [15]): 2; log(activity) (Hepatitis B virus [16]): 1.5; log(activity) (Hepatitis B virus [17]): 0.8
Cn1cnc(COC(=O)N[C@@H]2CCc3c2cn(C)c3C(=O)Nc2ccc(F)c(Cl)c2)n1	5.46	–	–	–	–	–	–	Activity [18]: Non-Toxic
Cn1cnc(COC(=O)N[C@H]2CCc3c2c(Br)n(C)c3C(=O)Nc2ccc(F)c(Cl)c2)n1	7.92	–	–	31.4 µL/min/mg	–	8.5 µL/min/mg	< 4 µM	–
Cn1cc2c(c1C(=O)Nc1ccc(F)c(Cl)c1)CC[C@@H]2NC(=O)OCc1nc[nH]n1	7.30	4.8 h	40700 ng·h/mL	12.3 µL/min/mg	3860 ng/mL	4.1 µL/min/mg	23 µM (≈ 9.96 µg/mL)	log(activity) (Hepatitis B virus [16]): 0.6
Cn1c(Cl)c2c(c1C(=O)Nc1ccc(F)c(Cl)c1)CC[C@@H]2NC(=O)OCc1nc[nH]n1	7.96	–	–	29.7 µL/min/mg	–	8.6 µL/min/mg	< 4 µM	–
Cn1cc(COC(=O)N[C@H]2CCc3c2cn(C)c3C(=O)Nc2ccc(F)c(Cl)c2)nn1	7.28	–	–	38.4 µL/min/mg	–	24.4 µL/min/mg	< 4 µM	–
O=C(Nc1cc(F)c(F)c(F)c1)c1ccc(F)c(S(=O)(=O)N2CCC(O)CC2)c1	6.19	–	–	–	–	–	–	–
Cn1cnc(COC(=O)N[C@H]2CCc3c2cn(C)c3C(=O)Nc2ccc(F)c(Cl)c2)n1	7.28	2.6 h	46700 ng·h/mL	12.2 µL/min/mg	4270 ng/mL	5.4 µL/min/mg	24 µM (≈ 10.7 µg/mL)	log(activity) (Hepatitis B virus [19]): 0.8; remaining at 1 h, 0.3 µM [3]: 87%; half-life at 0.3 µM [6]: 4.27 h; log(activity) (Hepatitis B virus [8]): 1.9; remaining at 1 h, 0.3 µM [9]: 81%; Activity [18]: Non-Toxic; log(activity) (Hepatitis B virus [15]): 1.8; log(activity) (Hepatitis B virus [11]): 2.5; half-life at 0.3 µM [12]: 1.9 h
Cn1cnc(COC(=O)N[C@H]2CCc3c2c(Cl)n(C)c3C(=O)Nc2ccc(F)c(Cl)c2)n1	7.89	–	–	33.8 µL/min/mg	–	8.8 µL/min/mg	5 µM (≈ 2.41 µg/mL)	–

— ChEMBL document CHEMBL5104109, “The identification of highly efficacious functionalised tetrahydrocyclopenta[c]pyrroles as inhibitors of HBV viral replication through modulation of HBV capsid assembly” (RSC Med Chem, 2022)
